How the values were obtained:
Assay type in all cases: functional
Rattus norvegicus [1] = species on record: Rattus norvegicus; assay: Hypolipidemic effects(liver weight) in male rats
Procedure, shortened: (§1)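 Male rats, 10 per group, fed 7 days on chow with 10% fat (5.5% added peanut oil), 1.5% cholesterol and 0.1% cholic acid. Oral gavage on days 4-7 in 4% acacia, usually 50 mg/kg daily. Fasted overnight, killed day 8, atrial blood into EDTA. Plasma cholesterol, TG and HDL cholesterol (after MnCl2/heparin precipitation) by Autoanalyzer. % change vs controls, Student's t test.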

Rattus norvegicus [2] = assay: Hypolipidemic effects (low-density lipoprotein (LDL) cholesterol) in male rats;Compound was screening orally at 50 mg/Kg; procedure, shortened: as §1
Rattus norvegicus [3] = species on record: Rattus norvegicus; assay: Hypolipidemic effects(plasma cholesterol) in male rats; procedure, shortened: as §1
Rattus norvegicus [4] = species on record: Rattus norvegicus; assay: Hypolipidemic effects(plasma TG) in male rats; procedure, shortened: as §1
Rattus norvegicus [5] = assay: Hypolipidemic effects (high-density lipoprotein (HDL) cholesterol) in male rats;Compound was screening orally at 50 mg/Kg; procedure, shortened: as §1
Rattus norvegicus [6] = assay: Hypolipidemic effects (low-density lipoprotein (LDL) cholesterol) in male rats; Compound was screening orally at 50 mg/Kg; procedure, shortened: as §1
Rattus norvegicus [7] = assay: Hypolipidemic effects (high-density lipoprotein (HDL) cholesterol) in male rats; Compound was screening orally at 50 mg/Kg; procedure, shortened: as §1
Rattus norvegicus [8] = species on record: Rattus norvegicus; assay: Hypolipidemic effects (low-density lipoprotein (LDL) cholesterol) in male rats; procedure, shortened: as §1
Rattus norvegicus [9] = assay: Hypolipidemic effects(liver weight) in male rats at 50 mg/kg
Procedure, shortened: (§2)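 Head-to-head oral dosing at 12.5, 25 and 50 mg/kg daily […] in male rats kept on a high lipid diet, alongside gemfibrozil reference. Plasma lipid fractions and liver weight expressed as % change vs controls.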

Rattus norvegicus [10] = assay: Hypolipidemic effects (high-density lipoprotein (HDL) cholesterol) in male rats at 12.50 mg/kg; conditions: dose 12.5 mg/kg; procedure, shortened: as §2
Rattus norvegicus [11] = assay: Hypolipidemic effects (Low-density lipoprotein (LDL) cholesterol) in male rats at 25 mg/kg; procedure, shortened: as §2
Rattus norvegicus [12] = assay: Hypolipidemic effects as the ratio of (HDL/LDL) in male rats at dose 12.5 mg/kg.
Procedure, shortened: (§3)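 Male rats on a high lipid diet, dosed orally […] at 12.5, 25 or 50 mg/kg, with gemfibrozil reference. HDL/LDL (VLDL included) ratio from densitometry of polyacrylamide gel electrophoresis patterns of plasma. Expressed as % change vs controls.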

Rattus norvegicus [13] = assay: Hypolipidemic effects(plasma TG) in male rats at 12.50 mg/kg; conditions: dose 12.5 mg/kg; procedure, shortened: as §2
Rattus norvegicus [14] = assay: Hypolipidemic effects(plasma TG) in male rats at 50 mg/kg; procedure, shortened: as §2
Rattus norvegicus [15] = assay: Hypolipidemic effects (high-density lipoprotein (HDL) cholesterol) in male rats at 50 mg/kg; Compound was screening orally at 50 mg/Kg; procedure, shortened: as §1
Rattus norvegicus [16] = assay: Hypolipidemic effects (Low-density lipoprotein (LDL) cholesterol) in male rats at 12.50 mg/kg; conditions: dose 12.5 mg/kg; procedure, shortened: as §2
Rattus norvegicus [17] = assay: Hypolipidemic effects (high-density lipoprotein (HDL) cholesterol) in male rats at 25 mg/kg; procedure, shortened: as §2
Rattus norvegicus [18] = assay: Hypolipidemic effects (Low-density lipoprotein (LDL) cholesterol) in male rats at 50 mg/kg; Compound was screening orally at 50 mg/Kg; procedure, shortened: as §1
Rattus norvegicus [19] = assay: Hypolipidemic effects as the ratio of (HDL/LDL) in male rats at dose 25 mg/kg.; procedure, shortened: as §3
Rattus norvegicus [20] = assay: Hypolipidemic effects(liver weight) in male rats at 25 mg/kg; procedure, shortened: as §2
Rattus norvegicus [21] = assay: Hypolipidemic effects(plasma TG) in male rats at 25 mg/kg; procedure, shortened: as §2
Rattus norvegicus [22] = assay: Hypolipidemic effects(plasma cholesterol) in male rats at 12.50 mg/kg; conditions: dose 12.5 mg/kg; procedure, shortened: as §2
Rattus norvegicus [23] = assay: Hypolipidemic effects(plasma cholesterol) in male rats at 50 mg/kg; procedure, shortened: as §2
Rattus norvegicus [24] = assay: Hypolipidemic effects(liver weight) in male rats at 12.50 mg/kg; conditions: dose 12.5 mg/kg; procedure, shortened: as §2
Rattus norvegicus [25] = assay: Hypolipidemic effects(plasma cholesterol) in male rats at 25 mg/kg; procedure, shortened: as §2
Rattus norvegicus [26] = assay: Hypolipidemic effects as the ratio of (HDL/LDL) in male rats at dose 50 mg/kg.; procedure, shortened: as §3

SMILES	Change (Rattus norvegicus [1])	Change (Rattus norvegicus [2])	Change (Rattus norvegicus [3])	Change (Rattus norvegicus [4])	Change (Rattus norvegicus [5])	Change (Rattus norvegicus [7])	other results
O=C(O)C1(CCCCOc2ccc(OCCCCC3(C(=O)O)CCC3)cc2)CCC1	0%	-32%	-23%	0%	55%	–	–
CC(C)(CCCCCOc1cccc(OCCCCCC(C)(C)C(=O)O)c1)C(=O)O	0%	–	-22%	0%	48%	–	Change (Rattus norvegicus [6]): -27%
COC(=O)C(C)(C)CCCOc1ccc(C=N/N=C(/N)S)c(OCCCC(C)(C)C(=O)OC)c1	38%	-83%	-60%	-50%	–	280%	–
COC(=O)C(C)(C)CCCSc1ccc(Oc2ccc(SCCCC(C)(C)C(=O)OC)cc2)cc1	4%	-31%	-29%	0%	–	0%	–
CC(C)(CCCOc1ccc(OCCCC(C)(C)C(=O)O)c(CO)c1)C(=O)O	9%	0%	40%	18%	–	319%	–
CC(C)(CCCOc1ccc(OCCCC(C)(C)C(=O)O)cc1)C(=O)O	–	–	-45%	0%	791%	44%	Change (Rattus norvegicus [6]): -27%
CCCC(O)c1cc(OCCCC(C)(C)C(=O)O)ccc1OCCCC(C)(C)C(=O)O (stereo unspecified)	37%	-45%	61%	0%	–	1292%	–
COC(=O)C(C)(C)CCCOc1cccc(OC)c1OCCCC(C)(C)C(=O)OC	0%	–	0%	0%	0%	–	Change (Rattus norvegicus [8]): 0%
COC(=O)C(C)(C)CCCOc1ccc(OCCCC(C)(C)C(=O)OC)c(/C=N/NC(N)=O)c1	4%	–	-28%	0%	0%	–	Change (Rattus norvegicus [6]): -33%
COC(=O)C(C)(C)CCCOc1ccc(OCCCC(C)(C)C(=O)OC)c(F)c1	41%	-65%	-30%	0%	347%	–	–
CC(C)(Oc1cccc(OC(C)(C)C(=O)O)c1)C(=O)O	0%	0%	0%	0%	–	0%	–
COC(=O)C(C)(C)CCCOc1ccc(OCCCC(C)(C)C(=O)OC)c(C(=O)c2ccccc2)c1	11%	-42%	0%	43%	421%	–	–
COC(=O)C(C)(C)CCCOc1ccc(OCCCC(C)(C)C(=O)OC)c(C)c1	–	–	–	–	–	–	Change (Rattus norvegicus [9]): 38%; Change (Rattus norvegicus [10]): 102%; Change (Rattus norvegicus [11]): -65%; Change (Rattus norvegicus [12]): 142%; Change (Rattus norvegicus [13]): 0%; Change (Rattus norvegicus [14]): 62%; Change (Rattus norvegicus [15]): 743%; Change (Rattus norvegicus [16]): -54%; Change (Rattus norvegicus [17]): 269%; Change (Rattus norvegicus [18]): -71%; Change (Rattus norvegicus [19]): 452%; Change (Rattus norvegicus [20]): 25%; Change (Rattus norvegicus [21]): 0%; Change (Rattus norvegicus [22]): -43%; Change (Rattus norvegicus [23]): -37%; Change (Rattus norvegicus [24]): 13%; Change (Rattus norvegicus [25]): -41%; Change (Rattus norvegicus [26]): 1009%
COC(=O)C(C)(C)CCCOc1cccc(OCCCC(C)(C)C(=O)OC)c1N	8%	-42%	-37%	-41%	–	46%	–
CC(C)(CCCOc1ccc(OCCCC(C)(C)C(=O)O)c(-c2ccc(Cl)cc2)c1)C(=O)O	17%	-78%	-47%	-29%	–	224%	–
COC(=O)C(C)(C)CCCOc1ccc(-c2ccccc2)c(OCCCC(C)(C)C(=O)OC)c1	6%	–	0%	0%	40%	–	Change (Rattus norvegicus [6]): -25%
CC(O)c1cc(OCCCC(C)(C)C(=O)O)ccc1OCCCC(C)(C)C(=O)O (stereo unspecified)	12%	-70%	-27%	0%	–	525%	–
COC(=O)C(C)(C)CCCOc1cccc(OCCCC(C)(C)C(=O)OC)c1C(C)=O	0%	-40%	-38%	0%	–	0%	–
CC(C)(CO)CCCCOc1ccc(OCCCCC(C)(C)CO)cc1	30%	-54%	0%	0%	–	907%	–
CC(C)(CCCOc1ccc(OCCCC(C)(C)C(=O)O)c(C(=O)O)c1)C(=O)O	0%	–	0%	0%	0%	–	Change (Rattus norvegicus [6]): -17%
CC(C)(CCCOc1ccc(OCCCC(C)(C)C(=O)O)c(-c2ccccc2)c1)C(=O)O	–	–	–	–	–	–	Change (Rattus norvegicus [9]): 34%; Change (Rattus norvegicus [10]): 518%; Change (Rattus norvegicus [11]): -72%; Change (Rattus norvegicus [12]): 945%; Change (Rattus norvegicus [13]): 32%; Change (Rattus norvegicus [14]): 31%; Change (Rattus norvegicus [15]): 1410%; Change (Rattus norvegicus [16]): -78%; Change (Rattus norvegicus [17]): 741%; Change (Rattus norvegicus [18]): -85%; Change (Rattus norvegicus [19]): 1798%; Change (Rattus norvegicus [20]): 22%; Change (Rattus norvegicus [21]): 82%; Change (Rattus norvegicus [22]): -53%; Change (Rattus norvegicus [23]): -27%; Change (Rattus norvegicus [24]): 13%; Change (Rattus norvegicus [25]): -52%; Change (Rattus norvegicus [26]): 2432%
CC(C)(CCCOc1ccc(C(=O)c2ccccc2)c(OCCCC(C)(C)C(=O)O)c1)C(=O)O	11%	-10%	0%	57%	–	169%	–
Cc1ccc(-c2cc(OCCCC(C)(C)C(=O)O)ccc2OCCCC(C)(C)C(=O)O)cc1	0%	-42%	-32%	-27%	–	66%	–
